The values that follow come from ChEMBL document CHEMBL4270609, “Purple acid phosphatase inhibitors as leads for osteoporosis chemotherapeutics” (Eur J Med Chem, 2018).

Calls of active or inactive are those of the source. The rule behind the calls is not given here.

For assay [1], the target named is T1, Tartrate-resistant acid phosphatase type 5 (Sus scrofa) (UniProt P09889).
T1 sequence (whole entry): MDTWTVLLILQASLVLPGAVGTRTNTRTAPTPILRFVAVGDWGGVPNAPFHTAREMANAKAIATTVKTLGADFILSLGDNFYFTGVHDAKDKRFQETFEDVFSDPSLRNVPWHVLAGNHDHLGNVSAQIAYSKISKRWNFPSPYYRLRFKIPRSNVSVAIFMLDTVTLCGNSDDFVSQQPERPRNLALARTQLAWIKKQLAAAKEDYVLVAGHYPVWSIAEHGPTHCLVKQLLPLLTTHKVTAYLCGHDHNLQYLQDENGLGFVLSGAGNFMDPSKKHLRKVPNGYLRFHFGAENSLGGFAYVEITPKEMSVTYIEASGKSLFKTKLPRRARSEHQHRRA
The assay is described as follows: Uncompetitive inhibition of pig purple acid phosphatase Fe(3)Fe(2) state assessed as enzyme-substrate-inhibitor complex using pNPP as substrate by UV/Vis spectrophotometric method. Summed up: (§1)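 Pig PAP was from sow uterine fluid and pre-reduced to Fe(III)Fe(II) with 0.77 mM β-mercaptoethanol (10 min, 37 °C); rkbPAP was purified from red kidney beans. Assays ran at 25 °C, pH 4.9 (0.1 M acetate, 25% DMSO) with 12 nM enzyme, pNPP 1–12.5 mM and inhibitor 50–300 μM. p-Nitrophenol was read at 405 nm. Kic and Kiuc came from non-linear fit to the general inhibition equation.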

The target in assay [2] is T1, Tartrate-resistant acid phosphatase type 5 (Sus scrofa). Briefly: Competitive inhibition of pig purple acid phosphatase Fe(3)Fe(2) state assessed as enzyme-inhibitor complex using pNPP as substrate by UV/Vis spectrophotometric method. Summed up:
as §1

The target of assay [3] is T2, Fe(3+)-Zn(2+) purple acid phosphatase (Phaseolus vulgaris) (UniProt P80366).
T2 sequence (whole entry): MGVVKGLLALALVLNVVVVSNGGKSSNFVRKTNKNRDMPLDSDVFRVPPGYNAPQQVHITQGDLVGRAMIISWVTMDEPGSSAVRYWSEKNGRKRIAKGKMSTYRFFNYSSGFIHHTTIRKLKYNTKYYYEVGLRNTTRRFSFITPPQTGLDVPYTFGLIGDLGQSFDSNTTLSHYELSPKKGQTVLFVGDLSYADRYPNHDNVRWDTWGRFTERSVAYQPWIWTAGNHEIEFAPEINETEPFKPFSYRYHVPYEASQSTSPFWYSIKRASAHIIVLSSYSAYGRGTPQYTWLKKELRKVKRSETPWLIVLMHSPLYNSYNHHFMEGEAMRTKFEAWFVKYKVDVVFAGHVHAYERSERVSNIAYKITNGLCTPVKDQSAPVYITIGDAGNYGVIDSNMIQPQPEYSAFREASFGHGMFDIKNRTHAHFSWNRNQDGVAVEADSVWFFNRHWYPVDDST
Briefly: Competitive inhibition of red kidney bean purple acid phosphatase Fe(3)Fe(2) state assessed as enzyme-inhibitor complex using pNPP as substrate by UV/Vis spectrophotometric method. Summed up: as §1

Assay [4] deals with T1, Tartrate-resistant acid phosphatase type 5 (Sus scrofa). The assay is described as follows: Inhibition of pig purple acid phosphatase Fe(3)Fe(2) state assessed as enzyme-inhibitor complex at 100 uM using pNPP as substrate by UV/Vis spectrophotometric method. The gist of the method:
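Used 5 mM pNPP substrate and 12 nM enzyme in 0.1 M acetate pH 4.9 with 25% DMSO at 25 °C. p-Nitrophenol formation was followed at 405 nm; result expressed as percentage inhibition.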

Assay [5] deals with T2, Fe(3+)-Zn(2+) purple acid phosphatase (Phaseolus vulgaris). The assay is described as follows: Uncompetitive inhibition of red kidney bean purple acid phosphatase Fe(3)Fe(2) state assessed as enzyme-substrate-inhibitor complex using pNPP as substrate by UV/Vis spectrophotometric method. Summed up:
as §1

For the compound `O=C(O)c1csc(-c2cccc3ccccc23)n1`, the Kiuc in assay [1] was found to be 110 µM. Also, the Kic was 33 µM in assay [2] and 185 µM in assay [3].

Regarding `O=C(O)c1csc(-c2ccccc2Cl)n1`, the Kiuc in assay [1] worked out at 350 µM. Moreover, the figures for the Kic in assay [2] and in assay [3] were 630 µM and 920 µM, respectively.

Take `O=C(O)[C@@H]1CSC(c2cccc3ccccc23)N1` (some centres not stated): the inhibition entry in assay [4] was “inactive”.

Take `COc1ccc(-c2nc(C(=O)O)cs2)cc1`: the Kic came to 120 µM in assay [2] and 400 µM in assay [3]. In assay [5], the Kiuc was 770 µM.

As for `O=C(O)[C@@H]1CSC(c2ccc(O)cc2)N1` (some centres not stated), the inhibition result in assay [4] is “inactive”.

With `O=C(O)[C@@H]1CSC(c2ccccc2O)N1` (some centres not stated), the inhibition result in assay [4] was “inactive”.

Consider `COc1ccc(C2N[C@H](C(=O)O)CS2)cc1` (some centres not stated), for which the inhibition result in assay [4] was “inactive”.

As to `O=C(O)[C@@H]1CSC(c2ccco2)N1` (some centres not stated), in assay [4], the inhibition entry is “inactive”.

With `O=C(O)[C@@H]1CSC(c2ccccc2)N1` (some centres not stated), the inhibition result in assay [4] was “inactive”.

Turning to `Cc1ccc(C2N[C@H](C(=O)O)CS2)cc1` (some centres not stated), in assay [4], the inhibition entry is “inactive”.

For the compound `O=C(O)c1csc(-c2ccc(Cl)cc2)n1`, the Kic turned out to be 49 µM in assay [2] and 530 µM in assay [3].

As for `O=C(O)[C@@H]1CSC(c2c(O)ccc3ccccc23)N1` (some centres not stated), in assay [4], the inhibition result was “inactive”.

Take `O=C(O)c1csc(-c2ccccc2)n1`: the Kic in assay [2] worked out at 190 µM.

As for `Cc1ccc(-c2nc(C(=O)O)cs2)cc1`, the Kic in assay [2] came to 42 µM; in assay [3], 340 µM.
